M5 ag: human M5 muscarinic receptor agonists, primary screen, CHO-K1 cells, Fluo-8 calcium fluorescence; CHO-K1 hM5 cells; 0% DMSO wells, 100% maximal acetylcholine response; activation, % at 3 µM; actives 0.19% (n = 360,000); AID 624037, 2012;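 active = activation above the run's mean over test compounds plus 3 SD, cut at about 23% in these data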;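 also: signal is peak over basal fluorescence ratio across the kinetic read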
Target sequence (P08912 whole entry, looked up): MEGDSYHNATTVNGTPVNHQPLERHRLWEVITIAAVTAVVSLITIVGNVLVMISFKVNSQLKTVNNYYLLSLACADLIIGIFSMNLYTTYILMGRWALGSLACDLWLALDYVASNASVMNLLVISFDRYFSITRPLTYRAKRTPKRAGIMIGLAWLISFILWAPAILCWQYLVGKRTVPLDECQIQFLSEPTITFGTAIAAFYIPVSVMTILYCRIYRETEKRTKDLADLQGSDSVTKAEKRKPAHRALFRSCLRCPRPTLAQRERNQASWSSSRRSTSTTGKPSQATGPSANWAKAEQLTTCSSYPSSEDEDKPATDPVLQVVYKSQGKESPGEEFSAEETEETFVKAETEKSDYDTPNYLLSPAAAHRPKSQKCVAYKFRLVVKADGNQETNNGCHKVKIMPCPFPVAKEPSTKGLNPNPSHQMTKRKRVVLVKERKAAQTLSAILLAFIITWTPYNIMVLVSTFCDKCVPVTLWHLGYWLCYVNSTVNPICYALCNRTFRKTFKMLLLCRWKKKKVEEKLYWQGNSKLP
M4 antag: human M4 muscarinic receptor antagonists, primary screen, CHO cells, Fluo-8 calcium fluorescence; CHO-hM4 cells, ACh EC80; inhibition, % at 3 µM; actives 0.73% (n = 360,000); AID 624125, 2012;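 active = inhibition above its plate's cutoff, the mean inhibition of sample wells plus 3 SD, cut at about 27% in these data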
CHRM5 PAM: human M5 muscarinic receptor positive allosteric modulators, primary screen, CHO-K1 cells, Fluo-8 calcium fluorescence; Muscarinic acetylcholine receptor M5 (Homo sapiens), P08912; CHO-K1 hM5, ACh EC20 PAM; 0% = ACh EC20, 100% = ACh EC100; activation, % at 3 µM; actives 0.3% (n = 360,000);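 active = activation above the run cutoff, the mean activation of all test compounds plus 3 SD, cut at about 18% in these data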
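System – CHO-K1 hM5 cells · Compound – 3 µM, single dose · Incubation – compound preincubation 140 s before EC20 acetylcholine addition · Technique – Fluo-8 calcium fluorescence · Measure – Max/basal fluorescence ratio as % of EC20–EC100 ACh window · Benchmarks – low control EC20 acetylcholine (0%), high control EC100 acetylcholine (100%) · Replication – singlicate, one well per test compound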
M5 antag: human M5 muscarinic receptor antagonists, primary screen, CHO cells, Fluo-8 calcium fluorescence | Muscarinic acetylcholine receptor M5 (Homo sapiens), P08912 | CHO-hM5 cells, ACh EC80 | inhibition, % at 3 µM | actives 0.59% (n = 360,000);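 active = inhibition above a per-plate cutoff, the mean of that plate's test compounds plus 3 SD, cut at about 27% in these data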
CHRM4 agonist: human M4 muscarinic receptor agonists, primary screen, CHO-K1 cells, Fluo-8 calcium fluorescence. AID 624127, 2012. activation, % at 3 µM. Muscarinic acetylcholine receptor M4 (Homo sapiens), P08173. CHO-K1 hM4/Gqi5; vehicle 0%, full acetylcholine response 100%. actives 0.14% (n = 360,000);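 active = activation above the run mean over all test wells plus 3 SD, cut at about 32% in these data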;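 also: peak over basal fluorescence ratio per well then scaled between controls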
M4 PAM: human M4 muscarinic receptor positive allosteric modulators, primary screen, CHO-K1 cells, Fluo-8 calcium fluorescence; actives 0.4% (n = 360,000); CHO-K1 hM4/Gqi5, ACh EC20; 0% = ACh EC20, 100% = maximal ACh; Muscarinic acetylcholine receptor M4 (Homo sapiens), P08173; activation, % at 3 µM; AID 624126, 2012;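 active = activation above its plate's cutoff, the mean activation of sample wells plus 3 SD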
Each line names hits and unclear results; the compound was inactive in the other large screens. Compounds with a hit are over-represented: about 1.9% of the library has one in this group of screens.

O=C(CCS(=O)(=O)c1ccccc1)N(CCCN1CCOCC1)c1nc2ccc(F)cc2s1	none
CCOc1ccc(C(=O)NN2CCOCC2)cc1	none
CCn1c2ccccc2c2nnc(SCCN3CCOCC3)nc21	none
CCOC(=O)C1(CCOc2ccccc2)CCN(Cc2ccc(OCCO)cc2)CC1	none
COc1ccc(S(=O)(=O)N2CCC(C(=O)N3CCc4ccccc4C3)CC2)cc1	none
Cc1ccc(C)c(OCc2cc(C(=O)NC(c3ccccn3)C(F)(F)F)no2)c1 (stereo unspecified)	none
COC(=O)c1ccc(Cl)cc1NC(=O)/C=C/c1ccc(C)o1	CHRM5 PAM 20
COC(=O)c1ccc2c(c1)C(C)(C)C(/C=C/c1ccc(O)cc1)=[N+]2C	none
CC(C)(C)C1(C)OC(=O)C(=Cc2ccc(OCC(=O)Nc3ccccc3)cc2)C(=O)O1 (stereo unspecified)	M4 PAM 30
c1ccc2c(c1)ncn2-c1cncnc1	none
C=CCNc1sc(C(=O)c2ccccc2)c(N)c1-c1nc2ccccc2s1	CHRM5 PAM 19.7, M4 PAM 28.8
CCCCN1C(=O)/C(=C/C=C2\Oc3ccccc3N2CC)SC1=S	M5 ag 48
CC(=O)c1sc(C(=O)O)c(-c2ccco2)c1-c1ccco1	none
CCC1=C(OC(=O)N(CC)CC)N2C(=O)OC(=NCCOC)[C@]2(Cc2ccccc2)[C@H]2C1=CC[C@H]1C(=O)NC(=O)[C@H]12	CHRM5 PAM 26.5
CCCn1c(N)c(C(=O)CN(C)CC(=O)Nc2c(C)cc(C)cc2C)c(=O)[nH]c1=O	none
CCCCCc1ccc(OCCCC[n+]2cccc(C)c2)c(CCCCC)c1	M4 antag 42.5
CN(/N=C/c1ccc(-c2ccc([N+](=O)[O-])cc2)o1)c1ccccc1	M5 ag 33.6
CCCCN(C(=O)C(C)N1C(=O)c2ccccc2C1=O)c1c(N)n(CCCC)c(=O)[nH]c1=O (stereo unspecified)	none
COc1ccc(C(=O)c2sc3nc(-c4ccccc4)ccc3c2N)cc1	M5 antag 34
COc1ccc(C)cc1NC(=O)CCN1CC(C)OC(C)C1 (stereo unspecified)	M4 PAM 20
O=C(COc1ccc(-c2ccccc2)cc1)NNC(=O)Nc1ccc(F)cc1F	CHRM5 PAM 43.3
CCc1cc(=O)oc2cc(OC(C)C(=O)N3CC[C@@]4(O)CCCC[C@H]4C3)ccc12 (stereo partly specified)	none
CCN(CC)C(=O)COc1ccc(N(C)S(=O)(=O)c2ccc(NC(C)=O)cc2)cc1	none
O=C(CSc1ccc(-c2ccccn2)nn1)c1ccccc1	none
O=C(/C=C/c1ccc(F)cc1)NC(=S)N1CCN(c2ccccn2)CC1	CHRM5 PAM 19
O=c1c(O)c(-c2ccc(O)c(O)c2)oc2cc(O)cc(O)c12	CHRM5 PAM 21
O=C1NCCN1CCNc1nc(NCc2ccccc2)nc2ccsc12	M4 antag 52.2, CHRM4 agonist 45.9
COC(=O)[C@H](C)NC(=O)NCCC1=CCCCC1	none
Cn1cccc1/C=N/n1c(-c2ccco2)n[nH]c1=S	none
C=C1CC2C(CCC3(C)C2CCC3(O)C(C)=O)C2(C)CCC(=O)C=C12 (stereo unspecified)	none
O=C(Nc1ccccc1)Nc1ccc(Cl)c([N+](=O)[O-])c1	M5 antag 28
O=C(NCC1CCN(Cc2ccccc2F)CC1)C1CCCN(c2ncnc3c2nc2n3CCCCC2)C1 (stereo unspecified)	M4 antag 52
COC(=O)c1ccc(CN2CCC(CO)(Cc3cccc(OC)c3)CC2)cc1	none
Cc1sc2ncnc(N3CCC(C(=O)N(C)CC(=O)Nc4ccccc4Cl)CC3)c2c1C	none
COC(=O)c1ccc(CN2CCC(CO)(CCOc3ccccc3)CC2)cc1	M4 antag 48, M5 antag 27
CC(C)N(C)C(=O)c1ccc(OC2CCN(CCc3ccccc3)CC2)cc1	none
O=C(CSC1=Nc2ccccc2C2CC=NN12)Nc1ccc2c(c1)OCO2 (stereo unspecified)	none
Cc1ccc(C(O)c2ncc(-c3ccccc3Cl)[nH]2)cc1F (stereo unspecified)	none
COc1cc(OC)cc(C(=O)N2CCN(S(C)(=O)=O)CC2)c1	CHRM5 PAM 31, M4 PAM 28
O=C(N/N=C/c1ccccc1)C(=O)N/N=C/c1ccccc1	none
Fc1ccc(/C=C2\CCCC3=C2Nc2ncnn2C3c2ccc(F)cc2)cc1 (stereo unspecified)	M4 antag 28
COc1ccc(CCN2C(=O)C(Oc3ccccc3C)C2c2ccc3c(c2)OCO3)cc1 (stereo unspecified)	none
O=C(CSc1ccc(-c2ccccn2)nn1)c1ccc(F)cc1	CHRM5 PAM 28, M5 antag 32
NNC(=O)c1oc2nc(-c3cccs3)cc(-c3ccco3)c2c1N	M4 PAM 26
CC(=O)Nc1ccc(S(=O)(=O)N(C)c2ccc(OCCOc3cccc(C)c3)cc2)cc1	M4 antag 38.7
OCCCCCCNc1ccc(CCO)cc1	none
Cc1[nH]n(-c2ccccc2)c(=O)c1/C=N/NC(=O)c1ccc(O)cc1O	none

Screening results: PubChem BioAssay, The Scripps Research Institute Molecular Screening Center
